# Source: PubChem BioAssay (The Scripps Research Institute Molecular Screening Center)
# IDE inh: cellular human IDE inhibition. inhibition, % at 5.59 µM. HEK cells, FAbetaB cleavage, fluorescence polarization. 320,000 compounds, 0.41% hits. P14735;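 active means percent inhibition above the average of all tested compounds plus 3 SD, set per screening campaign, cut at about 16% in these data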;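 further: IDE supplied by intact live HEK cells; FP after avidin binding of uncleaved biotin substrate so inhibition keeps polarization high; 0% = DMSO wells and 100% = 60 µM reference IDE inhibitor Ii1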
# ASAP1 GAP inh: ASAP1 ArfGAP inhibition. ASAP1-stimulated ARF1 GTP hydrolysis, GDP FP detection. inhibition, % at 16.5 µM. 360,000 compounds, 0.19% hits. Q9ULH1; in the data active means inhibition above about 25%;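 further: 0% = vehicle with enzyme and substrate and 100% = no enzyme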
# IDE cell activ: boosts human insulin-degrading enzyme activity in HEK cells. FAbeta-B cleavage, fluorescence polarization; 0% vehicle, 100% cell-free pure enzyme wells. P14735. 340,000 compounds, 0.073% hits. activation, % at 5.96 µM;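 active means activation above the mean of all tested compounds plus 3 SD, set per screening campaign, cut at about 17% in these data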
# PREPL inhibitor: human PREPL enzyme inhibition; AID 2751; inhibition, % at 5.96 µM; recombinant PREPL, fluorescence polarization activity-based probe; 320,000 compounds, 0.68% hits; in the data active means inhibition above about 43%;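 further: 0% = enzyme with DMSO and 100% = wells lacking enzyme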
# ARFGAP1 inh: inhibitors of rat ARFGAP1; Q62848; inhibition, % at 16.5 µM; 360,000 compounds, 0.26% hits; Arfgap1-stimulated ARF1 GTP hydrolysis, GDP FP detection;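 active means inhibition above a per-plate limit, mean inhibition of low control wells plus 3 SD, cut at about 25% in these data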;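 further: 0% = DMSO wells with enzyme and 100% = wells lacking Arfgap1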
#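 Assay system: purified rat His6-Arfgap1 residues 1-136 (GAP domain); Reagent: human Δ17 ARF1 bound to GTP; Dosing: 16.5 µM single point, 1.26% DMSO; Times: GTP hydrolysis reaction 2 h at 25 °C; Signal: FP, GDP Alexa 633 tracer displaced from anti-GDP antibody, 620/688 nm; Measure: % inhibition from polarization.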
# ARFGAP1 inh conf: rat ARFGAP1 inhibition, confirmed; 890 compounds, 30% hits; ARFGAP1-stimulated ARF1 GTP hydrolysis, GDP tracer FP; shares compounds with ARFGAP1 inh; inhibition, % at 16.5 µM;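 active means average inhibition over triplicates above the hit cutoff set in the earlier primary screen, cut at about 25% in these data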;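 further: 0% = Arfgap1 plus ARF1-GTP with DMSO and 100% = wells lacking Arfgap1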
# * = called active by the depositor; . = not tested or not shown; + = active, no number. Rows were chosen to be rich in hits. Some 1.2% of all compounds tested hit in one or more screens of this group.
SMILES,IDE inh,ASAP1 GAP inh,IDE cell activ,PREPL inhibitor,ARFGAP1 inh,ARFGAP1 inh conf
Cc1ccccc1NC(=O)NCCCN1CCCC1,0,-2,3,3,26*,-5
O=C1OC[C@@H]2CCCN2C(=O)[C@H](CC(=O)N(CCO)Cc2ccccc2)C/C=C\CC[C@H]1Cc1ccc(F)cc1,0,6,-1,35,-1,.
COC(=O)[C@]12C[C@H](CC(=O)NCCC(C)C)C(=O)N(CCC3=CCCCC3)C1=C[C@H](C(C)(C)C)O[C@@H]2C,.,-5,.,.,-11,.
CC(C)(C)NC(=O)C(c1ccccc1)N(C(=O)CNC(=O)c1cccs1)c1cccnc1 (configuration not stated),6,3,5,0,2,.
CCOC(=O)Cc1csc(N/C(=N/S(=O)(=O)c2ccc(F)cc2F)c2ccccc2)n1,0,13,9,-4,+,5
COc1ccc(OC)c(NC(=O)C2(C)CCN2Cc2ccccc2Cl)c1 (configuration not stated),.,-7,.,.,25*,6
O=c1[nH]c(/C=C2\C=Nc3ccccc32)c(O)n1Cc1ccccc1F,3,16,1,18,25*,16
CC(=O)c1cccc(N(C(=O)CNC(=O)c2ccco2)C(C(=O)NCC2CCCO2)c2ccccc2)c1 (configuration not stated),-3,5,2,9,-2,.
O=C(Nc1cccc(-c2cc3ccccc3oc2=O)c1)c1ccc(Br)o1,5,12,2,-26,27*,15
Cc1ccccc1NC(=O)NCCCN1CCN(C2CCCCC2)CC1,3,-5,6,-8,0,.
COc1ccc2cc(C(=O)N/N=C/c3cc(OC)c(OC)c(OC)c3)[nH]c2c1,4,16,0,26,14,.
C[C@H](CO)N1C[C@H](C)[C@H](CN(C)C(=O)Nc2cccc(F)c2)Oc2cc(C#CC3(O)CCCC3)ccc2S1(=O)=O,.,5,.,.,29*,5
Cc1cc(C)c(NC(=O)CSc2nc3ccc(NC(=O)CSc4nnnn4Cc4ccccc4)cc3s2)c(C)c1,-7,-10,1,-28,25*,5
CCOC(=O)C1=C(CS(=O)(=O)c2ccc(C)cc2)NC(=O)NC1c1ccc(O)c(OC)c1 (configuration not stated),-1,5,-3,12,-18,.
CCCOc1ccc(OCCNC2CCCC2)cc1,3,-5,3,-5,26*,3
Cc1ccc(NC(=O)c2cccc(S(=O)(=O)NCc3ccccc3)c2)nc1,0,4,11,-13,35*,-6
O=C1NC(=O)/C(=C\c2ccc(OCc3cccc([N+](=O)[O-])c3)cc2)N1,2,22,-2,26,49*,86*
O=C(NNC(=O)c1cccc2ccccc12)c1ccccc1O,-6,4,4,3,-13,.
Cc1nc2ccc(NC(=O)c3ccc(Cl)c(NC(=O)c4cccs4)c3)cc2s1,3,19,0,7,26*,14
CCOc1ccc(-n2c(SCc3ccc([N+](=O)[O-])cc3)nnc2-c2ccccc2)cc1,-2,6,-1,-4,33*,-2
O=C(CCS(=O)(=O)c1ccccc1)Nc1ccc(S(=O)(=O)Nc2nccs2)cc1,2,0,4,6,7,.
CCCCn1c(N)c(N(Cc2ccccc2OC)C(=O)c2cc(CC)c(C)s2)c(=O)[nH]c1=O,-2,-11,6,-5,5,.
Cc1cc(C)nc(NC(=O)CSc2nn(-c3ccccc3)c(=S)s2)n1,1,-8,-2,2,-5,.
C[C@H](O)[C@@H]1C(=O)N2CCc3c([nH]c4c(-c5ccccc5)cccc34)[C@@H]2C[C@@H]1N(C)C(=S)Nc1ccc(C#N)cc1,.,14,.,.,9,.
Cc1cc(C)cc(NC(=O)CSc2cc(C(=O)c3nccn3C)c3ccccc3n2)c1,1,-9,3,16,25*,6
CCOc1ccc(CCN2C(=S)N([C@@H](Cc3ccc(O)cc3)CN3CCC[C@@H]3CN3C(=S)NC[C@@H]3Cc3ccc(O)cc3)C[C@@H]2Cc2ccc(O)cc2)cc1,.,12,.,.,26*,10
